Consider 89 compounds from PubChem BioAssay AID504383 (The Scripps Research Institute Molecular Screening Center, 2011).

Each structure is given as a SMILES string. The campaign covered roughly 2,500 compounds. About 1,200 (48%) were called active. So high a share suggests a set chosen from earlier hits. The list shows a part of the results. A number with no mark means an inactive call.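 The calls were made as follows: active = mean activation above the low control average plus 3 SD, as set in the primary screen (cut at about 12% in these data); inactive = the rest.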

The assay deals with Troponin I, cardiac muscle (Homo sapiens) + Troponin T, cardiac muscle (Homo sapiens) + Troponin C, slow skeletal and cardiac muscles (Homo sapiens) (UniProt P19429+P45379+P63316). Kind of assay: cardiac RTF calcium sensitivity activators, confirmation, biochemical, IANBD-TnC fluorescence, triplicate (AID 504383).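 Also: 0% = DMSO at 0.472 mM calcium and 100% = DMSO at 2.9 mM calcium.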 The note with it: IANBD-labeled cardiac RTF, Ca2+ sensitivity fluorescence; at 7.2 µM; hits give high values; scaled from EC20 to saturating calcium; tested at EC20 calcium, 0.472 mM. The essentials: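 Assay system: labelled regulated thin filaments / Timing: 15 min at 25 °C / Detection: fluorescence intensity of labelled filaments / Measure: fluorescence gain scaled between EC20 and EC100 calcium controls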
For `O=C(O)CSc1ncnc2scc(-c3ccc(Br)cc3)c12`, the activation is 11.7% (active).

As for `CN(Cc1ccccc1)C(=O)N1CCOCC1`, the activation was 12.1% (active).

Turning to `CCCN(CCC)S(=O)(=O)c1ccc(C(=O)OCCN2C(=O)c3cccc4c(N5CCOCC5)ccc(c34)C2=O)cc1`, the activation is 16.2% (active).

As to `CN1CC=C2C(C#N)=C(N)C(C#N)(C#N)C(CCc3ccccc3)C2C1` (centres undefined), the activation is 46% (active).

On to `CC(C)c1ccc(/C=C2\Oc3c(ccc(O)c3CN3CCN(C)CC3)C2=O)cc1`, for which the activation is 7.76%.

For `Cc1ccc(C(C)NC(=O)c2cccs2)cc1C` (centres undefined), the activation is 480% (active).

As to `C=CCn1c(SCC(=O)Nc2nccs2)nnc1-c1ccco1`, the activation is 7.96%.

On to `O=C(N/C(=C/c1cn(-c2ccccc2)nc1-c1ccccc1)C(=O)N1CCOCC1)c1ccc(Cl)cc1Cl`, for which the activation is 12.7% (active).

On to `CCCCNc1nc(-c2ccccc2)nc(-n2ccnc2)n1`, for which the activation was 15.9% (active).

As to `COc1ccccc1-c1sc2ccccc2c1-c1ccc(Br)nc1`, the activation was -1.06%.

With `O=C(Nc1ccccc1)OC1CCC2CC1CCC2OC(=O)Nc1ccccc1` (centres undefined), the activation is 7.87%.

As to `O=C(C1=NN(c2ccccc2)C2C(=O)N(c3cccc(Cl)c3)C(=O)C12)c1ccccc1` (centres undefined), the activation was 35.7% (active).

In the case of `Cc1ccc2[nH]cc(/C=C/c3cc[n+](C)cc3)c2c1`, the activation is 6.68%.

Consider `COc1ccc(CCNC(=O)CN(C)S(=O)(=O)c2ccc3c(c2)CCC(=O)N3)cc1OC`, for which the activation was 8.22%.

With `Cc1cc(C)c[n+](-c2[nH]c(=O)sc2/C=N/NC([S-])=Nc2ccccc2)c1`, the activation was -0.42%.

With `CCCCC1OC23CCCCC2C(C#N)(C#N)C1(C#N)C(=N)O3` (centres undefined), the activation is 13% (active).

Regarding `Oc1sc(C=Nc2ccccc2)c2ccccc12`, the activation was 12.9% (active).

Regarding `CC[n+]1c(/C=C/N(C)c2ccccc2)oc2ccc(F)cc21`, the activation was 14.5% (active).

Consider `CC1(C)CC(=O)C(C=Nc2ccc(C(=O)c3ccccc3)cc2N=CC2=C(O)CC(C)(C)CC2=O)=C(O)C1`, for which the activation is 5.75%.

As for `Cc1ccc(/C=C/C(=O)N2CCN(S(=O)(=O)c3ccc(C)c(C)c3)CC2)o1`, the activation was 17.9% (active).

Turning to `c1ccc2c(c1)CN1CCCC1=N2`, the activation is 3.94%.

For the compound `COc1ccc(O)c(/C=N/c2nc3ccccc3n2C)c1`, the activation was 10.8%.

Consider `C=C1CCN([C@@H](Cc2ccccc2)C(=O)O)S(=O)(=O)c2ccccc21`, for which the activation is 15.6% (active).

Consider `N#C/C(=C\c1ccccn1)c1nc2ccccc2s1`, for which the activation is 14.5% (active).

On to `COc1ccc(CC/C(C)=N\NC(N)=O)cc1`, for which the activation was 16.2% (active).

As to `CCN(CC)S(=O)(=O)c1ccc2[nH]cc(C(=O)NCCN3CCCCCC3)c(=O)c2c1`, the activation was 34.4% (active).

For `CCOC(=O)N1CCC(NC(=O)c2cnn3c2NC(c2ccco2)CC3C(F)(F)F)CC1` (centres undefined), the activation is 18% (active).

On to `Cc1noc(/C=C/c2ccc(-c3ccccc3Cl)o2)c1[N+](=O)[O-]`, for which the activation is -1.31%.

With `CCN(CC(=O)Nc1ccccc1C(=O)NC1CC1)Cc1cccs1`, the activation was 89.2% (active).

As to `Cc1cccc(CN2C(=O)N/C(=C/c3ccc(C)s3)C2=O)c1`, the activation was 8.39%.

In the case of `CCN1/C(=C/C=C2/SC(=Nc3cccc4ncccc34)N(C)C2=O)Sc2ccccc21`, the activation is 28.3% (active).

As for `CC(=O)c1ccc2c(c1)c(C#N)c1ccccc1[n+]2[O-]`, the activation was 174% (active).

As for `CN1CCc2c(sc(/N=C/c3ccco3)c2C(N)=O)C1`, the activation is 10.3%.

`COc1ccc(CCNC(=O)c2ccccc2OCc2c(C)noc2C)cc1`: the activation is 7.09%.

For `Cc1cc(C=C2C(=O)c3ccccc3C2=O)c(C)n1-c1ccc(Cl)cc1`, the activation is 13.3% (active).

Take `CCN(CC)c1ccc2c(c1)oc(=O)c1c(Cl)cc(=O)oc12`: the activation is 63.5% (active).

As to `Cc1noc(NS(=O)(=O)c2ccc(NC(=O)CSc3nc4c(cc3C#N)CCC4)cc2)c1C`, the activation is 12.5% (active).

For `COc1cc(/C=C(\C#N)c2nc3ccccc3o2)ccc1O`, the activation is 3.75%.

With `O=C(Cc1ccccc1Cl)Nc1cccnc1`, the activation is 22.6% (active).

Regarding `O=C1c2ccccc2-c2c1cccc2C(=O)N1CCCCCC1`, the activation is 9.57%.

In the case of `CCCOc1ccc(C2C(C(=O)/C=C/c3ccco3)=C(O)C(=O)N2CCN2CCOCC2)cc1OC` (centres undefined), the activation is 14% (active).

As for `Nc1ccc2nc(-c3ccccc3)cnc2c1`, the activation is 83.1% (active).

As to `O=C(Cc1nc2ccccc2[nH]c1=O)c1ccccc1`, the activation was 8.29%.

For the compound `Cc1cc(-n2c(=O)c(C#N)cc3c(=O)n4ccccc4nc32)no1`, the activation was 14.7% (active).

For the compound `NC(=O)N/N=C/c1ccc(N2CCOCC2)s1`, the activation was 3.82%.

`COc1ccc(C2OC34CCCCC3C(C#N)(C#N)C2(C#N)C(=N)O4)cc1` (centres undefined): the activation was 5.98%.

For the compound `Cc1ccc(S(=O)(=O)NC(C)(C)CN2CCC(Cc3ccccc3)CC2)cc1`, the activation was 21.5% (active).

Consider `Cc1ccc2c(c1)[C@H]1[C@H](CO2)[C@H](c2ccccc2)[C@]2(C)C(=O)N(Cc3ccc(F)cc3)CC(=O)N12`, for which the activation is 4.21%.

As to `COC(=O)Cn1cc(/C=C/c2cc[n+](C)cc2)c2ccccc21`, the activation is 16.8% (active).

With `N#CC1CC(c2ccc([N+](=O)[O-])cc2)=NN1c1ccc([N+](=O)[O-])cc1` (centres undefined), the activation is 6.69%.

In the case of `CCOc1ccc(NC(=O)c2cccc(OC(=S)N3CCOCC3)c2)cc1`, the activation is 3.8%.

Turning to `O=C(O)CCCN1C(=O)/C(=C/c2cn(-c3ccccc3)nc2-c2cccs2)SC1=S`, the activation was 150% (active).

`Nc1ccc(CCNc2ncnc3c2ncn3[C@@H]2O[C@H](CO)[C@@H](O)[C@H]2O)cc1`: the activation is 7.47%.

In the case of `CCN(CC)c1ccc(/C=C(\C#N)C(=O)NCc2ccccc2)cc1`, the activation is 60.6% (active).

Take `Cc1ccc[n+](-c2nc3ccccc3nc2[N-]S(=O)(=O)c2ccccc2)c1`: the activation is 55.5% (active).

Turning to `Nc1c(C(=O)c2cccs2)sc2nsc(SCCN3CCCCC3)c12`, the activation is -1.4%.

On to `CCC(=O)Nc1ccc2c(c1)nc(CCN1CCN(C)CC1)n2C`, for which the activation is 56% (active).

In the case of `O=C(COc1ccc(Cl)cc1)NCc1ccccc1`, the activation was 10.9%.

Turning to `CCOC(=O)[C@H]1[C@H]2COc3ccccc3[C@@H]2N2C(=O)CN(Cc3ccc(C)cc3)C(=O)[C@@]12C`, the activation is 8.95%.

With `CC(=O)Oc1ccc(N2C(=O)C3C(C2=O)C(C(=O)c2ccc(Cl)cc2)N2CCCC32)cc1` (centres undefined), the activation is 77.4% (active).

`Cc1cccc(/C=C2/SC(=O)N(Cc3ccccc3)C2=O)n1`: the activation was 47.1% (active).

For the compound `CN(C)S(=O)(=O)c1ccc2c(c1)/C(=C/c1cc3c([nH]1)CCCC3)C(=O)N2`, the activation was 18.2% (active).

For `COC1=C/C(=C/c2c(N)n3c(nc2=O)sc2cc(S(C)(=O)=O)ccc23)C=CC1=O`, the activation was 10.2%.

As for `N#CCC(=O)N/N=C/c1ccc(N2N=C(c3ccccc3)CC2c2ccccc2)cc1` (centres undefined), the activation is 8.4%.

Regarding `COc1cccc(/C=N/Nc2nnc(C)n2N)c1O`, the activation was 5.74%.

As to `O/C=c1\ccc2cccc3nc(C(F)(F)F)nc1c23`, the activation was 5010% (active).

`CC(=O)NC(CCS(C)(=O)=O)C(=O)Nc1cc(C)on1` (centres undefined): the activation was 15.8% (active).

Regarding `CCCCc1ccc(NC(=O)N2CCNC(=O)C2CC(=O)Nc2ccsc2C(=O)OC)cc1` (centres undefined), the activation is 5.97%.

As to `Cc1ccccc1N1C(=O)c2cccc3c(N(C)CCO)ccc(c23)C1=O`, the activation was 11.1%.

As to `CCOc1cc(N(CC)CC)ccc1/C=C(/C#N)c1nc2ccccc2[nH]1`, the activation was 5.8%.

As to `Cn1ncc(N=Cc2c(O)ccc3ccccc23)c1C(=O)Nc1cccc(Cl)c1`, the activation is 8.95%.

Regarding `O=C(Cn1c2[n+](c3ccc(C(F)(F)F)cc31)CCCCC2)Nc1ccccc1`, the activation is 0.79%.

Consider `O=C(Cc1ccccc1)Nn1c(O)c(/C=C2\C=Nc3ccccc32)sc1=S`, for which the activation is 87.3% (active).

With `c1ccc(CCCN2CCN(c3ccccc3)CC2)cc1`, the activation is 7.15%.

As for `O=C(NCCc1ccccc1)c1ccc(Cl)nc1`, the activation is 16.1% (active).

As for `O=S(=O)(c1ccc(F)cc1)N1CCN(CCOc2ccccc2)CC1`, the activation is 956% (active).

On to `COc1ccc(CCNc2cc(C)[nH]c(=O)c2)cc1OC`, for which the activation was 5.18%.

Consider `CN(C)c1ccc(/C=C/C(=O)c2ccc(O)cc2)cc1`, for which the activation is 1.84%.

With `O=C(O)c1ccccc1-c1c2cc(I)c(=O)c(I)c-2oc2c(I)c(O)c(I)cc12`, the activation was 5.23%.

Regarding `O=c1oc2cc(O)ccc2cc1-c1nc2c(s1)CCc1ccccc1-2`, the activation is 7.71%.

Turning to `CCOc1cccc2c1OC1(C)CC2NC(=O)N1c1cccc(C(=O)NCc2ccccn2)c1` (centres undefined), the activation was 5.07%.

Consider `CCOC(=O)/C(=C/C=C1\Sc2cc(C)c(C)cc2N1CC)C(C)=O`, for which the activation was 4.3%.

For the compound `CCC(=O)N/C(=N/c1nc(C)cc(C)n1)Nc1ccccc1`, the activation was 7.51%.

Regarding `Cc1cc(S(=O)(=O)Nc2c(C)nn(C)c2C)c(Cl)cc1Cl`, the activation is 10.6%.

Turning to `CCc1cc(C(=O)Nc2ccc(OC)nc2)sc1C`, the activation was 4.99%.

In the case of `O=C(Cn1c(=O)c(=O)n(Cc2ccccc2)c2ccc(Cl)cc21)Nc1ccc(F)cc1F`, the activation was 1.32%.

In the case of `O=C(O)CN1C(=O)/C(=C/c2ccc(SCc3ccccc3)o2)SC1=S`, the activation was 39.7% (active).

Take `CN1CCC/C1=C/C=C1\SC(=S)NC1=O`: the activation is 4.23%.

On to `COc1ncnc2c1NC1=C(S2)C(=NCCC(=O)O)CC(C)(C)C1`, for which the activation was 70.3% (active).
